In the M2OR odorant receptor database:

target: T1, OR5M3 (Homo sapiens) (UniProt Q8NGP4); settings: stereoisomer not certain
T1 sequence (whole entry): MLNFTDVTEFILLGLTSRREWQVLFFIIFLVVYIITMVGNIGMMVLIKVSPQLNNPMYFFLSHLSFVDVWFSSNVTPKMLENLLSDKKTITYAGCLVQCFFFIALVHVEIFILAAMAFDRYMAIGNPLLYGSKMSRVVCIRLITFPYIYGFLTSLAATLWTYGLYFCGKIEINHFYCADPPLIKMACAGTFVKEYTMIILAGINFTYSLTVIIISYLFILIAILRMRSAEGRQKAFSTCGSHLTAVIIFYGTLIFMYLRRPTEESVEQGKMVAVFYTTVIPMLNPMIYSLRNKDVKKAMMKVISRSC
Procedure, shortened: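 Assay methods differ from source to source, frequently being transient luciferase assays in mammalian cell lines. For each receptor–molecule pair, the label responsive (active) applies when the original authors judged the measured signal statistically different from baseline, and non-responsive (inactive) applies otherwise.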

Odorant receptor agonist call, inactive:
O=c1ccc2ccccc2o1, CCCCCC=CC=O, O=C(O)CCc1ccccc1, CCCC(=O)OC, COC(=O)C=Cc1ccccc1, CCCCC(=O)OCC, CC(C)CC=O, CCOC(C)OCC, C=Cc1ccc(O)cc1, CCCCCCCC1CCCC(=O)O1 (configuration not stated), COC(=O)C(C)C, CCc1cccc(O)c1, C=Cc1ccc(O)c(OC)c1, COc1ccc2ccc(=O)oc2c1, C=C(C)c1ccc(C)cc1, C=CC(=O)CCCCC, CCCCCCCCC=CC=O, SCc1cccs1, CCCCC1CCC(=O)O1 (configuration not stated), Cc1ccc(O)cc1, CC(C)=CCCC(C)=CCO, CCCCCC(=O)OCC, C=C1CCC2CC1C2(C)C (configuration not stated), CCOC(C)=O, CCCCCCC1CCC(=O)O1 (configuration not stated), CC1(C)OC=CC1=O, CCCC1CCCC(=O)O1 (configuration not stated), CC(=O)C=CC1=C(C)CCCC1(C)C, Cc1occc1S, CC(=O)OCCC(C)C, CCCCC=CC=CC=O, CC(=O)C(C)O (configuration not stated)
